Experimental data as given in ChEMBL document CHEMBL4011653, “Design, Synthesis, and Evaluation of Novel Prodrugs of Transition State Inhibitors of Norovirus 3CL Protease” (J Med Chem, 2017).

Tests used:
[1] = system: Norovirus; test: Antiviral activity against Norovirus infected in human HG23 cells assessed as inhibition of viral replication after 48 hrs by quantitative RT-PCR method; assay type: functional, cell-based; settings: HG23, 48 h
[2] = Inhibition of Norovirus 3CL protease using Edans-DFHLQ/GP-Dabcyl as substrate after 30 mins by FRET assay
Outline: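 Norovirus 3CL protease was preincubated with serial compound dilutions up to 100 μM, or DMSO, for 30 min at 37 °C. Edans-DFHLQ/GP-Dabcyl substrate was then added. Buffer was 20 mM HEPES pH 8, 200 mM NaCl, 0.4 mM EDTA, 60% glycerol and 6 mM DTT. Fluorescence (ex 360/em 460 nm) was read for 1 h, minus the no-protease background. IC50 came from variable-slope curve fits.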

[3] = Metabolic stability of mouse liver microsomes assessed as amount of parent compound remaining at 25 to 100 uM after 1 hr in the presence of NADPH by LC-MS method; assay type: ADME, microsome; settings: read-out: Stability
Outline: (§1)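 Compound at 25 or 100 μM was incubated with mouse or human liver microsomes plus NADPH for 1 h at 37 °C. The remaining aldehyde form was quantified by LC/MS.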

[4] = Selectivity index, ratio of CC50 for human HeLa cells to EC50 for norovirus
[5] = Protein binding in mouse serum at 25 to 100 uM after 4 hrs by LC-MS method; assay type: ADME, cell-free; settings: read-out: PB (converted)
[6] = system: HeLa; test: Cytotoxicity against human HeLa cells assessed as cell viability after 72 hrs by MTT assay; assay type: functional
[7] = Metabolic stability of human liver microsomes assessed as amount of parent compound remaining at 25 to 100 uM after 1 hr in the presence of NADPH by LC-MS method; assay type: ADME, microsome; settings: read-out: Stability; outline: as §1
[8] = Metabolic stability in mouse serum assessed as amount of parent compound remaining at 25 to 100 uM at 37 degC after 1 hr by LC-MS analysis; assay type: ADME, cell-free; settings: read-out: Stability
[9] = Metabolic stability in human serum assessed as amount of parent compound remaining at 25 to 100 uM at 37 degC after 1 hr by LC-MS analysis; assay type: ADME, cell-free; settings: read-out: Stability
[10] = Protein binding in human serum at 25 to 100 uM after 4 hrs by LC-MS method; assay type: ADME, cell-free; settings: read-out: PB (converted)
[11] = system: Serum; test: Prodrug activation in human serum assessed as 3-chlorobenzyl (S)-3-cyclohexyl-1-oxo-1-((S)-1-oxo-3-((S)-2-oxopyrrolidin-3-yl)propan-2-ylamino)propan-2-ylcarbamate formation by measuring parent compound half life at 25 to 100 uM by LC-MS method; assay type: ADME, cell-free
[12] = Prodrug activation in human HG23 cells assessed as 3-chlorobenzyl (S)-3-cyclohexyl-1-oxo-1-((S)-1-oxo-3-((S)-2-oxopyrrolidin-3-yl)propan-2-ylamino)propan-2-ylcarbamate formation by LC-MS method; assay type: ADME, cell-based

Compound `CC(C)C(=O)OC([C@H](C[C@@H]1CCNC1=O)NC(=O)[C@H](CC1CCCCC1)NC(=O)OCc1cccc(Cl)c1)S(=O)(=O)O` (some centres undefined) has an EC50 [1] of 30 nM and an IC50 [2] of 300 nM.

Compound `CC(C)C[C@H](NC(=O)OCc1ccccc1)C(=O)N[C@@H](C[C@@H]1CCNC1=O)C(O)S(=O)(=O)O` (some centres undefined) has an EC50 [1] of 300 nM, a remaining at 1 h, up to 100 µM [3] of 82% and a selectivity ratio [4] of over 667. For the same compound, the fraction unbound at 4 h, up to 100 µM [5] was 0.29, the CC50 [6] was over 200000 nM and the remaining at 1 h, up to 100 µM [7] was 92%. For the same compound, the remaining at 1 h, up to 100 µM [8] was 18%, the IC50 [2] was 800 nM and the remaining at 1 h, up to 100 µM [9] was 2%. It also gave a fraction unbound at 4 h, up to 100 µM [10] of 0.35.

`COC(=O)C(C)NC(=O)OC([C@H](C[C@@H]1CCNC1=O)NC(=O)[C@H](CC(C)C)NC(=O)OCc1ccccc1)S(=O)(=O)O` (some centres undefined) showed an EC50 [1] of 300 nM and an IC50 [2] of 1800 nM.

Work on `COc1ccc(CCN(C)CCCC(C#N)(c2ccc(OC)c(OC)c2)C(C)C)cc1OC` (centres undefined) yielded a remaining at 1 h, up to 100 µM [3] of 30% and a remaining at 1 h, up to 100 µM [7] of 41%.

`CCCCCCOC(=O)OC([C@H](C[C@@H]1CCNC1=O)NC(=O)[C@H](CC1CCCCC1)NC(=O)OCc1cccc(Cl)c1)S(=O)(=O)O` (some centres undefined) gave an EC50 [1] of 25 nM and an IC50 [2] of 800 nM.

In the case of `COC(=O)C(NC(=O)OC([C@H](C[C@@H]1CCNC1=O)NC(=O)[C@H](CC(C)C)NC(=O)OCc1ccccc1)S(=O)(=O)O)C(C)C` (some centres undefined), the EC50 [1] is reported as 400 nM and the IC50 [2] is reported as 2500 nM.

`COC(=O)CNC(=O)OC([C@H](C[C@@H]1CCNC1=O)NC(=O)[C@H](CC(C)C)NC(=O)OCc1ccccc1)S(=O)(=O)O` (some centres undefined) showed an EC50 [1] of 400 nM and an IC50 [2] of 3100 nM.

In the case of `CCCCC(=O)OC([C@H](C[C@@H]1CCNC1=O)NC(=O)[C@H](CC(C)C)NC(=O)OCc1ccccc1)S(=O)(=O)O` (some centres undefined), the EC50 [1] is reported as 1400 nM and the IC50 [2] is reported as 3500 nM.

In the case of `CC(=O)OC([C@H](C[C@@H]1CCNC1=O)NC(=O)[C@H](CC(C)C)NC(=O)OCc1ccccc1)S(=O)(=O)O` (some centres undefined), the EC50 [1] is reported as 600 nM and the IC50 [2] is reported as 10500 nM.

`CCCCCCCC(=O)OC([C@H](C[C@@H]1CCNC1=O)NC(=O)[C@H](CC(C)C)NC(=O)OCc1ccccc1)S(=O)(=O)O` (some centres undefined) showed an EC50 [1] of 500 nM and an IC50 [2] of 3000 nM.

`O=C[C@H](C[C@@H]1CCNC1=O)NC(=O)[C@H](CC1CCCCC1)NC(=O)OCc1cccc(Cl)c1` gave an EC50 [1] of 20 nM, a remaining at 1 h, up to 100 µM [3] of 40% and a selectivity ratio [4] of 2800. The fraction unbound at 4 h, up to 100 µM [5] was 0.02, the CC50 [6] was 56100 nM and the remaining at 1 h, up to 100 µM [7] was 63%. For the same compound, the IC50 [2] was 100 nM and the fraction unbound at 4 h, up to 100 µM [10] was 0.02.

`CCCC(=O)OC([C@H](C[C@@H]1CCNC1=O)NC(=O)[C@H](CC(C)C)NC(=O)OCc1ccccc1)S(=O)(=O)O` (some centres undefined) gave an EC50 [1] of 1300 nM and an IC50 [2] of 3700 nM.

For `COC(=O)C(C)NC(=O)OC([C@H](C[C@@H]1CCNC1=O)NC(=O)[C@H](CC1CCCCC1)NC(=O)OCc1cccc(Cl)c1)S(=O)(=O)O` (some centres undefined), the EC50 [1] was 25 nM and the IC50 [2] was 800 nM.

For `CC(C)C[C@H](NC(=O)OCc1ccccc1)C(=O)N[C@@H](C[C@@H]1CCNC1=O)C(OC(=O)c1ccccc1)S(=O)(=O)O` (some centres undefined), the EC50 [1] was 800 nM and the IC50 [2] was 7200 nM.

For `CCC(=O)OC([C@H](C[C@@H]1CCNC1=O)NC(=O)[C@H](CC1CCCCC1)NC(=O)OCc1cccc(Cl)c1)S(=O)(=O)[O-].[Na+]` (some centres undefined), the EC50 [1] was 25 nM, the remaining at 1 h, up to 100 µM [3] was 17% and the t1/2 [11] was 25 min. The selectivity ratio [4] was 4480, the CC50 [6] was 112000 nM and the remaining at 1 h, up to 100 µM [7] was 11%. It also gave a remaining at 1 h, up to 100 µM [8] of 0%, an IC50 [2] of 100 nM and a remaining at 1 h, up to 100 µM [9] of 52%.

With `O=C(N[C@@H](CC1CCCCC1)C(=O)N[C@@H](C[C@@H]1CCNC1=O)C(OC(=O)C1CCCCC1)S(=O)(=O)O)OCc1cccc(Cl)c1` (some centres undefined) the EC50 [1] was 20 nM and the IC50 [2] was 400 nM.

In the case of `CC(=O)CC(c1ccccc1)c1c(O)c2ccccc2oc1=O` (centres undefined) [WARFARIN], the remaining at 1 h, up to 100 µM [3] is reported as 99.6%, the fraction unbound at 4 h, up to 100 µM [5] is reported as 0.04 and the remaining at 1 h, up to 100 µM [7] is reported as 95%. For the same compound, the fraction unbound at 4 h, up to 100 µM [10] was 0.01.

`CCC(=O)OC([C@H](C[C@@H]1CCNC1=O)NC(=O)[C@H](CC(C)C)NC(=O)OCc1ccccc1)S(=O)(=O)O` (some centres undefined) gave an EC50 [1] of 700 nM and an IC50 [2] of 7500 nM.

Compound `COC(=O)C(NC(=O)OC([C@H](C[C@@H]1CCNC1=O)NC(=O)[C@H](CC1CCCCC1)NC(=O)OCc1cccc(Cl)c1)S(=O)(=O)O)C(C)C` (some centres undefined) has an EC50 [1] of 40 nM and an IC50 [2] of 500 nM.

Work on `CC(C)C[C@H](NC(=O)OCc1ccccc1)C(=O)N[C@@H](C[C@@H]1CCNC1=O)C(OC(=O)C(C)C)S(=O)(=O)O` (some centres undefined) yielded an EC50 [1] of 300 nM and an IC50 [2] of 3500 nM.

For `CCCCCC(=O)OC([C@H](C[C@@H]1CCNC1=O)NC(=O)[C@H](CC(C)C)NC(=O)OCc1ccccc1)S(=O)(=O)O` (some centres undefined), the EC50 [1] was 300 nM and the IC50 [2] was 2800 nM.

Work on `CC(=O)OC([C@H](C[C@@H]1CCNC1=O)NC(=O)[C@H](CC1CCCCC1)NC(=O)OCc1cccc(Cl)c1)S(=O)(=O)[O-].[Na+]` (some centres undefined) yielded an EC50 [1] of 30 nM, a remaining at 1 h, up to 100 µM [3] of 14% and a t1/2 [11] of 25 min. For the same compound, the selectivity ratio [4] was over 6670, the CC50 [6] was over 200000 nM and the remaining at 1 h, up to 100 µM [7] was 17%. It also gave a remaining at 1 h, up to 100 µM [8] of 0%, an IC50 [2] of 80 nM and a remaining at 1 h, up to 100 µM [9] of 56%. For the same compound, the Drug metabolism [12] was “Metabolite_Detected”.

`CCCCCC(=O)OC([C@H](C[C@@H]1CCNC1=O)NC(=O)[C@H](CC1CCCCC1)NC(=O)OCc1cccc(Cl)c1)S(=O)(=O)O` (some centres undefined) showed an EC50 [1] of 15 nM, a remaining at 1 h, up to 100 µM [3] of 38% and a selectivity ratio [4] of 5470. It also gave a CC50 [6] of 82000 nM, a remaining at 1 h, up to 100 µM [7] of 76% and a remaining at 1 h, up to 100 µM [8] of 60%. For the same compound, the IC50 [2] was 100 nM and the remaining at 1 h, up to 100 µM [9] was 103%.

In the case of `CC(=O)OC([C@H](C[C@@H]1CCNC1=O)NC(=O)[C@H](CC1CCCCC1)NC(=O)OCc1ccccc1)S(=O)(=O)O` (some centres undefined), the EC50 [1] is reported as 200 nM and the IC50 [2] is reported as 7500 nM.

`COC(=O)C(C)NC(=O)OC([C@H](C[C@@H]1CCNC1=O)NC(=O)[C@H](CC1CCCCC1)NC(=O)OCc1ccccc1)S(=O)(=O)O` (some centres undefined) showed an EC50 [1] of 200 nM and an IC50 [2] of 10200 nM.

Compound `CCCCCCCC(=O)OC([C@H](C[C@@H]1CCNC1=O)NC(=O)[C@H](CC1CCCCC1)NC(=O)OCc1cccc(Cl)c1)S(=O)(=O)O` (some centres undefined) has an EC50 [1] of 30 nM and an IC50 [2] of 900 nM.

Compound `O=C(N[C@@H](CC1CCCCC1)C(=O)N[C@@H](C[C@@H]1CCNC1=O)C(O)S(=O)(=O)O)OCc1cccc(Cl)c1` (some centres undefined) has an EC50 [1] of 20 nM, a remaining at 1 h, up to 100 µM [3] of 35% and a selectivity ratio [4] of 2480. For the same compound, the fraction unbound at 4 h, up to 100 µM [5] was 0.03, the CC50 [6] was 49600 nM and the remaining at 1 h, up to 100 µM [7] was 54%. For the same compound, the remaining at 1 h, up to 100 µM [8] was 0%, the IC50 [2] was 100 nM and the remaining at 1 h, up to 100 µM [9] was 0%. For the same compound, the fraction unbound at 4 h, up to 100 µM [10] was 0.04.
